Results from ChEMBL document CHEMBL5303300, “EUbOPEN Chemogenomics Library - Multiplex” (2023).
Where “and” joins values, the source holds several entries; their conditions need not be identical. Equal entries are not always repeated.

Tested on: Fibroblast
Assay: Multiplex assay against human fibroblast
Assay type: toxicity, cell-based
Conditions: number of replicates 2
Method in brief: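 Live cells carried four stains from seeding: Hoechst33342, BioTracker Green Microtubule Cytoskeleton Dye, MitoTracker Red and Annexin V Alexa Fluor 680. They were imaged on a CQ1 microscope at 37°C and 5% CO2 after compound addition. Using CellPathfinder machine-learning gating, cells were split into Hoechst high-intensity objects or normal cells, normal cells into healthy, pyknosed or fragmented nuclei, and pyknosed cells into mitotic or apoptotic; tubulin, mitochondrial-mass and membrane-permeability phenotypes are per cents of healthy-nucleus cells.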

[1] = 12 h, 1 µM, compound concentration 1 uM
[2] = 12 h, 10 µM, compound concentration 10 uM
[3] = 24 h, 1 µM, compound concentration 1 uM
[4] = 24 h, 10 µM, compound concentration 10 uM
[5] = 48 h, 1 µM, compound concentration 1 uM
[6] = 48 h, 10 µM, compound concentration 10 uM

CS(=O)(=O)c1ccc(C(=O)Nc2cccc(COc3ccc(Br)cc3CN[C@H]3CCC[C@@H]3O)c2)c(Cl)c1.O=CO
Population Apoptotic (%) [1]: 24% and 46%
Population Healthy Nuclei (%) [1]: 71% and 64%
Population Hoechst High Intensity Objects (%) [1]: 0%
Population Mitotic Cells (%) [1]: 75% and 53%
Population Normal (%) [1]: 99% and 100%
Population Pyknosed Nuclei (%) [1]: 20%
Total Cell Count [1]: 223 and 167
Population Apoptotic (%) [2]: 52% and 50%
Population Healthy Nuclei (%) [2]: 43% and 57%
Population Hoechst High Intensity Objects (%) [2]: 1% and 0%
Population Mitotic Cells (%) [2]: 47% and 50%
Population Normal (%) [2]: 98% and 99%
Population Pyknosed Nuclei (%) [2]: 42%
Total Cell Count [2]: 187 and 221
Population Apoptotic (%) [3]: 44% and 73%
Population Healthy Nuclei (%) [3]: 68% and 59%
Population Hoechst High Intensity Objects (%) [3]: 0%
Population Normal (%) [3]: 100%
Total Cell Count [3]: 219 and 171
Population Apoptotic (%) [4]: 62% and 72%
Population Healthy Nuclei (%) [4]: 58% and 51%
Population Hoechst High Intensity Objects (%) [4]: 0%
Population Mitotic Cells (%) [4]: 37% and 27%
Population Normal (%) [4]: 99% and 97%
Population Pyknosed Nuclei (%) [4]: 32%
Total Cell Count [4]: 202 and 182
Population Apoptotic (%) [5]: 75% and 70%
Population Healthy Nuclei (%) [5]: 70% and 68%
Population Hoechst High Intensity Objects (%) [5]: 0%
Population Mitotic Cells (%) [5]: 24% and 29%
Population Normal (%) [5]: 99% and 100%
Population Pyknosed Nuclei (%) [5]: 20%
Total Cell Count [5]: 218 and 154
Population Apoptotic (%) [6]: 87% and 86%
Population Healthy Nuclei (%) [6]: 71% and 55%
Population Hoechst High Intensity Objects (%) [6]: 0% and 1%
Population Normal (%) [6]: 99% and 98%
Population Pyknosed Nuclei (%) [6]: 20%
Total Cell Count [6]: 197 and 190

Cn1ncc(NC(=O)c2nc(-c3c(F)cccc3F)sc2N)c1N1CC[C@@H](N)[C@H](F)CC1
Population Apoptotic (%) [1]: 60% and 38%
Population Fragmented Nuclei (%) [1]: 18%
Population Healthy Nuclei (%) [1]: 67% and 74%
Population Mitotic Cells (%) [1]: 40%
Population Normal (%) [1]: 100% and 99%
Population Tubulin-Different-Phenotype (%) [1]: 14% and 8%
Total Cell Count [1]: 170 and 268
Population Apoptotic (%) [2]: 26% and 21%
Population Fragmented Nuclei (%) [2]: 35%
Population Healthy Nuclei (%) [2]: 48% and 47%
Population Mitotic Cells (%) [2]: 73% and 78%
Population Normal (%) [2]: 100%
Population Tubulin-Different-Phenotype (%) [2]: 34% and 25%
Total Cell Count [2]: 307 and 502
Population Apoptotic (%) [3]: 65% and 54%
Population Fragmented Nuclei (%) [3]: 15%
Population Healthy Nuclei (%) [3]: 65% and 73%
Population Mitotic Cells (%) [3]: 34% and 45%
Population Normal (%) [3]: 100%
Population Tubulin-Different-Phenotype (%) [3]: 13% and 7%
Total Cell Count [3]: 172 and 273
Population Apoptotic (%) [4]: 27% and 21%
Population Fragmented Nuclei (%) [4]: 48% and 56%
Population Healthy Nuclei (%) [4]: 43% and 38%
Population Mitotic Cells (%) [4]: 72% and 78%
Population Normal (%) [4]: 100% and 99%
Population Tubulin-Different-Phenotype (%) [4]: 38% and 31%
Total Cell Count [4]: 456 and 659
Population Apoptotic (%) [5]: 80% and 51%
Population Fragmented Nuclei (%) [5]: 20%
Population Healthy Nuclei (%) [5]: 63% and 69%
Population Mitotic Cells (%) [5]: 20% and 48%
Population Normal (%) [5]: 100%
Total Cell Count [5]: 193 and 286
Population Apoptotic (%) [6]: 66% and 54%
Population Fragmented Nuclei (%) [6]: 52% and 60%
Population Healthy Nuclei (%) [6]: 45% and 38%
Population Mitotic Cells (%) [6]: 45%
Population Normal (%) [6]: 100%
Population Tubulin-Different-Phenotype (%) [6]: 43% and 27%
Total Cell Count [6]: 604 and 928

CC(C)N(CCCCOCC(=O)NS(C)(=O)=O)c1cnc(-c2ccccc2)c(-c2ccccc2)n1 [SELEXIPAG]
Population Apoptotic (%) [1]: 54% and 38%
Population Fragmented Nuclei (%) [1]: 4% and 10%
Population Healthy Nuclei (%) [1]: 77% and 72%
Population Hoechst High Intensity Objects (%) [1]: 0%
Population Membrane Permeable-Phenotype (%) [1]: 4%
Population Mitochondria Different-Phenotype (%) [1]: 2% and 0%
Population Mitotic Cells (%) [1]: 45% and 61%
Population Normal (%) [1]: 100%
Population Pyknosed Nuclei (%) [1]: 18% and 16%
Population Tubulin-Different-Phenotype (%) [1]: 10% and 11%
Total Cell Count [1]: 168 and 186
Population Apoptotic (%) [2]: 56% and 54%
Population Fragmented Nuclei (%) [2]: 7% and 14%
Population Healthy Nuclei (%) [2]: 61% and 63%
Population Hoechst High Intensity Objects (%) [2]: 0%
Population Membrane Permeable-Phenotype (%) [2]: 0% and 6%
Population Mitochondria Different-Phenotype (%) [2]: 1%
Population Mitotic Cells (%) [2]: 43% and 45%
Population Normal (%) [2]: 100% and 99%
Population Pyknosed Nuclei (%) [2]: 31% and 21%
Population Tubulin-Different-Phenotype (%) [2]: 2% and 10%
Total Cell Count [2]: 148 and 221
Population Apoptotic (%) [3]: 58% and 50%
Population Fragmented Nuclei (%) [3]: 8% and 14%
Population Healthy Nuclei (%) [3]: 75% and 65%
Population Hoechst High Intensity Objects (%) [3]: 0%
Population Membrane Permeable-Phenotype (%) [3]: 6% and 4%
Population Mitochondria Different-Phenotype (%) [3]: 0%
Population Mitotic Cells (%) [3]: 41% and 50%
Population Normal (%) [3]: 99% and 100%
Population Pyknosed Nuclei (%) [3]: 16% and 20%
Population Tubulin-Different-Phenotype (%) [3]: 7% and 8%
Total Cell Count [3]: 175 and 190
Population Apoptotic (%) [4]: 56% and 50%
Population Fragmented Nuclei (%) [4]: 6% and 13%
Population Healthy Nuclei (%) [4]: 63% and 65%
Population Hoechst High Intensity Objects (%) [4]: 0%
Population Membrane Permeable-Phenotype (%) [4]: 2% and 6%
Population Mitochondria Different-Phenotype (%) [4]: 1%
Population Mitotic Cells (%) [4]: 43% and 50%
Population Normal (%) [4]: 100% and 99%
Population Pyknosed Nuclei (%) [4]: 30% and 21%
Population Tubulin-Different-Phenotype (%) [4]: 6% and 8%
Total Cell Count [4]: 152 and 221
Population Apoptotic (%) [5]: 80% and 40%
Population Fragmented Nuclei (%) [5]: 8% and 11%
Population Healthy Nuclei (%) [5]: 79% and 75%
Population Hoechst High Intensity Objects (%) [5]: 0%
Population Membrane Permeable-Phenotype (%) [5]: 4% and 6%
Population Mitochondria Different-Phenotype (%) [5]: 0%
Population Mitotic Cells (%) [5]: 20% and 60%
Population Normal (%) [5]: 99%
Population Pyknosed Nuclei (%) [5]: 11% and 12%
Population Tubulin-Different-Phenotype (%) [5]: 4% and 3%
Total Cell Count [5]: 169 and 204
Population Apoptotic (%) [6]: 90% and 59%
Population Fragmented Nuclei (%) [6]: 8% and 11%
Population Healthy Nuclei (%) [6]: 71% and 68%
Population Hoechst High Intensity Objects (%) [6]: 0%
Population Membrane Permeable-Phenotype (%) [6]: 0% and 4%
Population Mitochondria Different-Phenotype (%) [6]: 0%
Population Normal (%) [6]: 100%
Population Pyknosed Nuclei (%) [6]: 19%
Population Tubulin-Different-Phenotype (%) [6]: 3% and 7%
Total Cell Count [6]: 151 and 212

CCN1CCN(Cc2ccc(C(=O)Nc3ccc(C)c(Oc4ccc5c(c4)CC(=O)N5)c3)cc2C(F)(F)F)CC1.Cl.Cl
Population Apoptotic (%) [1]: 32% and 37%
Population Fragmented Nuclei (%) [1]: 14% and 13%
Population Healthy Nuclei (%) [1]: 59% and 62%
Population Hoechst High Intensity Objects (%) [1]: 0%
Population Membrane Permeable-Phenotype (%) [1]: 2% and 6%
Population Mitochondria Different-Phenotype (%) [1]: 2% and 1%
Population Mitotic Cells (%) [1]: 67% and 62%
Population Normal (%) [1]: 100% and 99%
Population Pyknosed Nuclei (%) [1]: 25% and 23%
Population Tubulin-Different-Phenotype (%) [1]: 27%
Total Cell Count [1]: 230 and 264
Population Apoptotic (%) [2]: 47% and 35%
Population Fragmented Nuclei (%) [2]: 22% and 13%
Population Healthy Nuclei (%) [2]: 58% and 61%
Population Hoechst High Intensity Objects (%) [2]: 0%
Population Membrane Permeable-Phenotype (%) [2]: 8%
Population Mitochondria Different-Phenotype (%) [2]: 11% and 14%
Population Mitotic Cells (%) [2]: 52% and 64%
Population Normal (%) [2]: 99% and 100%
Population Pyknosed Nuclei (%) [2]: 18% and 25%
Population Tubulin-Different-Phenotype (%) [2]: 78% and 73%
Total Cell Count [2]: 298 and 282
Population Apoptotic (%) [3]: 47% and 46%
Population Fragmented Nuclei (%) [3]: 21% and 16%
Population Healthy Nuclei (%) [3]: 61% and 59%
Population Hoechst High Intensity Objects (%) [3]: 0%
Population Membrane Permeable-Phenotype (%) [3]: 3% and 1%
Population Mitochondria Different-Phenotype (%) [3]: 2% and 4%
Population Mitotic Cells (%) [3]: 52% and 53%
Population Normal (%) [3]: 99% and 100%
Population Pyknosed Nuclei (%) [3]: 17% and 23%
Population Tubulin-Different-Phenotype (%) [3]: 28% and 20%
Total Cell Count [3]: 278 and 269
Population Apoptotic (%) [4]: 59% and 68%
Population Fragmented Nuclei (%) [4]: 15% and 7%
Population Healthy Nuclei (%) [4]: 57% and 51%
Population Hoechst High Intensity Objects (%) [4]: 0% and 1%
Population Membrane Permeable-Phenotype (%) [4]: 8% and 5%
Population Mitochondria Different-Phenotype (%) [4]: 27% and 45%
Population Mitotic Cells (%) [4]: 40% and 31%
Population Normal (%) [4]: 99% and 98%
Population Pyknosed Nuclei (%) [4]: 26% and 40%
Population Tubulin-Different-Phenotype (%) [4]: 89% and 78%
Total Cell Count [4]: 258 and 216
Population Apoptotic (%) [5]: 88% and 73%
Population Fragmented Nuclei (%) [5]: 23% and 20%
Population Healthy Nuclei (%) [5]: 67% and 61%
Population Hoechst High Intensity Objects (%) [5]: 0%
Population Membrane Permeable-Phenotype (%) [5]: 4% and 6%
Population Mitochondria Different-Phenotype (%) [5]: 4% and 5%
Population Mitotic Cells (%) [5]: 12% and 26%
Population Normal (%) [5]: 100% and 99%
Population Pyknosed Nuclei (%) [5]: 8% and 18%
Population Tubulin-Different-Phenotype (%) [5]: 28% and 27%
Total Cell Count [5]: 282 and 246
Population Apoptotic (%) [6]: 89% and 92%
Population Fragmented Nuclei (%) [6]: 9% and 18%
Population Healthy Nuclei (%) [6]: 44% and 41%
Population Hoechst High Intensity Objects (%) [6]: 1% and 2%
Population Membrane Permeable-Phenotype (%) [6]: 13% and 12%
Population Mitochondria Different-Phenotype (%) [6]: 48% and 61%
Population Mitotic Cells (%) [6]: 10% and 7%
Population Normal (%) [6]: 98% and 97%
Population Pyknosed Nuclei (%) [6]: 46% and 39%
Population Tubulin-Different-Phenotype (%) [6]: 78% and 93%
Total Cell Count [6]: 190 and 197
